Measured values from paper PMC12217622 (Nature Communications, 2025).

Legend:
TaLYR2D = assay: Radiolabelled LCO binding to membrane fractions, TaLYR2D; parameters: species or system Triticum aestivum; conditions: 2 µM competitor
In short: (§1)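 N. benthamiana leaves (~20 g) were homogenised at 4 °C in Tris pH 8.5, sucrose, EDTA, DTT, PVPP and protease inhibitors, then spun at 3000 x g and 45,000 x g. The pellet was resuspended in 25 mM Na cacodylate pH 6, 1 mM MgCl2, 1 mM CaCl2, 250 mM sucrose. 35S-LCO (enzymatic NodH sulfation) was bound for 1 h on ice, then filtered through glass fibre, washed and counted by scintillation. Three technical replicates.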

TaLYR2A = assay: Radiolabelled LCO binding to membrane fractions, TaLYR2A; parameters: species or system Triticum aestivum; conditions: 2 µM competitor
In short: as §1

MtLYR8 = assay: Radiolabelled LCO binding to membrane fractions, MtLYR8; parameters: species or system Medicago truncatula; conditions: 2 µM competitor
In short: as §1

TaLYR2B = assay: Radiolabelled LCO binding to membrane fractions, TaLYR2B; parameters: species or system Triticum aestivum; conditions: 2 µM competitor
In short: as §1

[1] = test system: R. irregularis DAOM 197198; assay: Stimulation of AMF root-length colonization by LCO and CO4 treatments in wheat; type: in vivo, Triticum aestivum; conditions: 10^−7 M treatment
In short: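 Fielder wheat carried a pZmUBI:BdLYR2-cmyc cassette or empty vector, two lines each. Surface-sterilised seeds were germinated 1 week at 4 °C and 3 days at 25 °C, then planted in attapulgite with 500 R. irregularis DAOM 197198 spores. Plants got 0.5x Long Ashton (7.5 µM NaH2PO4) with 10^-7 M LCO or CO4 or 0.05% acetonitrile at start, 2 and 4 weeks. Roots were stained at 5–6 wpi; colonization was normalised to untreated controls; Kruskal-Wallis test.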

CC(=O)N[C@H]1[C@H](O[C@H]2[C@H](O)[C@@H](NC(C)=O)[C@H](O[C@H]3[C@H](O)[C@@H](NC(C)=O)[C@H](O[C@H]4[C@H](O)[C@@H](NC(C)=O)C(O)O[C@@H]4CO)O[C@@H]3CO)O[C@@H]2CO)O[C@H](CO)[C@@H](O[C@@H]2O[C@H](CO)[C@@H](O[C@@H]3O[C@H](CO)[C@@H](O[C@@H]4O[C@H](CO)[C@@H](O[C@@H]5O[C@H](CO)[C@@H](O)[C@H](O)[C@H]5NC(C)=O)[C@H](O)[C@H]4NC(C)=O)[C@H](O)[C@H]3NC(C)=O)[C@H](O)[C@H]2NC(C)=O)[C@@H]1O (stereo partly shown) [CO8]
competition of LCO binding (TaLYR2D): complete competition
competition of LCO binding (TaLYR2A): complete competition
competition of LCO binding (MtLYR8): complete competition
competition of LCO binding (TaLYR2B): complete competition

CC(=O)N[C@H]1[C@H](O[C@H]2[C@H](O)[C@@H](NC(C)=O)C(O)O[C@@H]2CO)O[C@H](CO)[C@@H](O[C@@H]2O[C@H](CO)[C@@H](O[C@@H]3O[C@H](CO)[C@@H](O)[C@H](O)[C@H]3NC(C)=O)[C@H](O)[C@H]2NC(C)=O)[C@@H]1O (stereo partly shown) [CO4]
competition of LCO binding (TaLYR2D): complete competition
competition of LCO binding (TaLYR2A): complete competition
competition of LCO binding (MtLYR8): complete competition
competition of LCO binding (TaLYR2B): complete competition
effect on AMF colonization ([1]; control wheat plants (empty vector)): increased AMF colonization
effect on AMF colonization ([1]; transgenic wheat plants pUbi:BdLYR2): no further increase
